What was measured:
[1] = Selectivity ratio of CC50 for human TZM-bl cells to EC50 for HIV1 NL4-3 infected in human TZM-bl cells; type: toxicity, cell-based; settings: read-out: Ratio CC50/EC50
Method in brief: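 The selectivity index is CC50/EC50 in TZM-bl cells against NL4-3. […] The highest concentration tested was 125 ng/mL.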

TZM = assay: Cytotoxicity against human TZM-bl cells after 4 days by XTT assay; type: cell-based; settings: 96 h
[2] = test system: Human immunodeficiency virus 1; assay: Antiviral activity against HIV1 NL4-3 infected in human TZM-bl cells after 2 days by luciferase-bright glo assay; type: functional, organism-based; settings: Human immunodeficiency virus 1, NL4-3, TZM-bl, 48 h
[3] = Selectivity ratio of CC50 for human MT4 cells to EC50 for HIV1 RES056 infected in human MT4 cells; type: toxicity, cell-based; settings: read-out: Ratio CC50/EC50
[4] = molecular target: Human immunodeficiency virus type 1 reverse transcriptase (Human immunodeficiency virus 1, UniProt Q72547); assay: Inhibition of recombinant HIV1 reverse transcriptase using (DIG)-dUTP and biotin-labeled dNTPs as substrate after 1 hr by ELISA
MT4 = assay: Cytotoxicity against human MT4 cells after 5 days by MTT assay; type: cell-based; settings: mt4, 120 h
[5] = Selectivity ratio of CC50 for human MT4 cells to EC50 for HIV1 3B infected in human MT4 cells; type: toxicity, cell-based; settings: read-out: Ratio CC50/EC50
[6] = test system: Human immunodeficiency virus 1; assay: Antiviral activity against HIV1 RES056 infected in human MT4 cells assessed as reduction in virus-induced cytopathic effect after 5 days by MTT assay; type: functional, organism-based; settings: Human immunodeficiency virus 1, RES056, MT4, 120 h
[7] = test system: Human immunodeficiency virus 2; assay: Antiviral activity against HIV2 ROD infected in human MT4 cells assessed as reduction in virus-induced cytopathic effect after 5 days by MTT assay; settings: Human immunodeficiency virus 2, ISOLATE ROD, MT4, 120 h
[8] = test system: Human immunodeficiency virus 1; assay: Antiviral activity against wild type HIV1 3B infected in human MT4 cells assessed as reduction in virus-induced cytopathic effect after 5 days by MTT assay; type: functional, organism-based; settings: Human immunodeficiency virus 1, 3B, MT4, 120 h

SMILES	selectivity ratio [1]	CC50 (TZM)	EC50 [2]	selectivity ratio [3]	IC50 [4]	CC50 (MT4)	selectivity ratio [5]	EC50 [6]	EC50 [7]	EC50 [8]
Cc1cc(C#N)cc(C)c1Oc1nc(NC2CN(Cc3ccc(S(N)(=O)=O)cc3)C2)nc2ccsc12	53	> 240 nM	4.53 nM							
Cc1cc(C#N)cc(C)c1Oc1nc(NC2CCN(Cc3ccc(S(C)(=O)=O)cc3)CC2)nc2c1CSC2				259	91 nM	45.3 µM	11700	170 nM	≥ 22.7 µM	3.8 nM
Cc1cc(C#N)cc(C)c1Oc1nc(NC2CCN(Cc3ccc(S(N)(=O)=O)cc3)CC2)nc2c1CSC2				36	410 nM	26.6 µM	715	734 nM	≥ 26.7 µM	37.2 nM
Cc1cc(C#N)cc(C)c1Oc1nc(N[C@H]2CCN(Cc3cccc(C(N)=O)c3)C2)nc2ccsc12	1	> 250 nM	> 250 nM							
Cc1cc(C#N)cc(C)c1Oc1nc(N[C@@H]2CCN(Cc3ccncc3)C2)nc2ccsc12	17	> 273 nM	16 nM							
Cc1cc(C#N)cc(C)c1Oc1nc(N[C@H]2CCN(Cc3ccc(S(N)(=O)=O)cc3)C2)nc2ccsc12	2.2		104 nM							
Cc1cc(C#N)cc(C)c1Oc1nc(NC2CCN(Cc3ccc(S(C)(=O)=O)cc3)CC2)nc2c1CCC2				40	157 nM	7.45 µM	1500	187 nM	41.8 µM	4.9 nM
Cc1cc(C#N)cc(C)c1Oc1nc(NC2CN(Cc3ccc(S(C)(=O)=O)cc3)C2)nc2ccsc12	1.1	> 240 nM	207 nM							
Cc1cc(C#N)cc(C)c1Oc1nc(NC2CC3CCC(C2)N3Cc2ccc(C(N)=O)cc2)nc2ccsc12 (configuration not stated)	1	> 232 nM	> 232 nM							
Cc1cc(C#N)cc(C)c1Oc1nc(NC2CCCN(Cc3ccncc3)CC2)nc2ccsc12 (configuration not stated)	8	> 257 nM	31.7 nM							
Cc1cc(C#N)cc(C)c1Oc1nc(NC2CCN(Cc3ccc(N)cc3)CC2)nc2c1CSC2					115 nM	> 257 µM		704 nM	108 µM	8.4 nM
Cc1cc(C#N)cc(C)c1Oc1nc(NC2CC3CCC(C2)N3Cc2ccc(S(C)(=O)=O)cc2)nc2ccsc12 (configuration not stated)	1	> 217 nM	> 217 nM							
Cc1cc(C#N)cc(C)c1Oc1nc(NC2CCN(Cc3ccc(C(N)=O)cc3)CC2)nc2c1SCCC2						≥ 44.3 µM		93 nM	> 44.3 µM	3 nM
Cc1cc(C#N)cc(C)c1Oc1nc(N[C@H]2CCN(Cc3ccc(C(N)=O)cc3)C2)nc2ccsc12	4.5	> 250 nM	55.7 nM							
Cc1cc(C#N)cc(C)c1Oc1nc(NC2CCN(Cc3ccc([N+](=O)[O-])cc3)CC2)nc2c1CCC2				9	241 nM	8.73 µM	599	941 nM	> 8.73 µM	14.5 nM
Cc1cc(C#N)cc(C)c1Oc1nc(NC2CCN(Cc3ccc([N+](=O)[O-])cc3)CC2)nc2c1CCCC2				4	94 nM	29.1 µM	376	6900 nM	> 29.1 µM	77.4 nM
Cc1cc(C#N)cc(C)c1Oc1nc(NC2CCN(Cc3ccc(NS(C)(=O)=O)cc3)CC2)nc2c1CSC2					140 nM	> 257 µM		5240 nM	> 257 µM	11.2 nM
Cc1cc(C#N)cc(C)c1Oc1nc(NC2CN(Cc3ccc(C(N)=O)cc3)C2)nc2ccsc12	54	> 257 nM	4.76 nM							
Cc1cc(C#N)cc(C)c1Oc1nc(N[C@@H]2CCN(Cc3ccc(S(C)(=O)=O)cc3)C2)nc2ccsc12	16		13.9 nM							
Cc1cc(C#N)cc(C)c1Oc1nc(NC2CCN(Cc3ccc(S(C)(=O)=O)cc3)CC2)nc2c1CCCC2					89 nM	> 266 µM		66.1 nM	≥ 163 µM	8 nM
Cc1cc(C#N)cc(C)c1Oc1nc(NC2CCCN(Cc3ccc(S(N)(=O)=O)cc3)CC2)nc2ccsc12 (configuration not stated)		> 222 nM	2.2 nM							
Cc1cc(C#N)cc(C)c1Oc1nc(N[C@@H]2CCN(Cc3cccc(C(N)=O)c3)C2)nc2ccsc12	6		41.3 nM							
Cc1cc(C#N)cc(C)c1Oc1nc(NC2CCN(Cc3cccc(C(N)=O)c3)CC2)nc2c1CCCC2				50	101 nM	158 µM	24400	3150 nM	> 158 µM	6.5 nM

SMILES	selectivity ratio [1]	CC50 (TZM)	EC50 [2]	selectivity ratio [3]	IC50 [4]	CC50 (MT4)	selectivity ratio [5]	EC50 [6]	EC50 [7]	EC50 [8]
Cc1cc(C#N)cc(C)c1Oc1nc(N[C@@H]2CCN(Cc3ccc(C(N)=O)cc3)C2)nc2ccsc12	24		10.4 nM							
Cc1cc(C#N)cc(C)c1Oc1nc(N[C@H]2CCN(Cc3ccncc3)C2)nc2ccsc12	16		16.7 nM							
Cc1cc(C#N)cc(C)c1Oc1nc(NC2CCN(Cc3ccc([N+](=O)[O-])cc3)CC2)nc2c1SCC2				12	175 nM	6.18 µM	770	495 nM	> 6.18 µM	8 nM
Cc1cc(C#N)cc(C)c1Oc1nc(NC2CCN(Cc3cccc(C(N)=O)c3)CC2)nc2c1SCC2					94 nM			629 nM	> 223 µM	27.7 nM
Cc1cc(C#N)cc(C)c1Oc1nc(NC2CN(Cc3ccncc3)C2)nc2ccsc12	128	> 282 nM	2.21 nM							
Cc1cc(C#N)cc(C)c1Oc1nc(NC2CCN(Cc3ccc(C(N)=O)cc3)CC2)nc2c1CCCC2					51 nM	> 233 µM		291 nM	> 233 µM	6 nM
Cc1cc(C#N)cc(C)c1Oc1nc(NC2CCCN(Cc3ccc(C(N)=O)cc3)CC2)nc2ccsc12 (configuration not stated)	1	> 237 nM	> 237 nM							
Cc1cc(C#N)cc(C)c1Oc1nc(NC2CN(Cc3cccc(C(N)=O)c3)C2)nc2ccsc12	29	> 257 nM	8.95 nM							
Cc1cc(C#N)cc(C)c1Oc1nc(NC2CC3CCC(C2)N3Cc2ccncc2)nc2ccsc12 (configuration not stated)	1	> 251 nM	> 251 nM							
Cc1cc(C#N)cc(C)c1Oc1nc(NC2CCN(Cc3ccncc3)CC2)nc2c1SCC2					112 nM			46 nM	15.7 µM	2.6 nM
Cc1cc(C#N)cc(C)c1Oc1nc(NC2CCN(Cc3ccc([N+](=O)[O-])cc3)CC2)nc2c1SCCC2				6.6		4 µM	465	604 nM	> 4 µM	8.6 nM
Cc1cc(C#N)cc(C)c1Oc1nc(NC2CC3CCC(C2)N3Cc2cccc(C(N)=O)c2)nc2ccsc12 (configuration not stated)	1	> 232 nM	> 232 nM							
Cc1cc(C#N)cc(C)c1Oc1nc(NC2CCCN(Cc3ccc(S(C)(=O)=O)cc3)CC2)nc2ccsc12 (configuration not stated)	22	> 222 nM	9.98 nM							
Cc1cc(C#N)cc(C)c1Oc1nc(NC2CCN(Cc3ccc([N+](=O)[O-])cc3)CC2)nc2c1COC2					92 nM			511 nM	> 11.1 µM	7.4 nM
Cc1cc(C#N)cc(C)c1Oc1nc(NC2CCN(Cc3cccc(C(N)=O)c3)CC2)nc2c1COC2					91 nM			1030 nM	209 µM	7.8 nM
Cc1cc(C#N)cc(C)c1Oc1nc(NC2CCN(Cc3ccncc3)CC2)nc2c1CCC2					73 nM	> 274 µM		54.7 nM	138 µM	1.8 nM
Cc1cc(C#N)cc(C)c1Oc1nc(NC2CCN(Cc3ccc(S(C)(=O)=O)cc3)CC2)nc2c1SCCC2						≥ 3.4 µM		98.3 nM	> 3.4 µM	3.9 nM
Cc1cc(C#N)cc(C)c1Oc1nc(NC2CC3CCC(C2)N3Cc2ccc(S(N)(=O)=O)cc2)nc2ccsc12 (configuration not stated)	1	> 217 nM	> 217 nM							
Cc1cc(C#N)cc(C)c1Oc1nc(N[C@H]2CCN(Cc3ccc(S(C)(=O)=O)cc3)C2)nc2ccsc12	4.6	> 234 nM	50.7 nM							
Cc1cc(C#N)cc(C)c1Oc1nc(NC2CCN(Cc3ccc(S(N)(=O)=O)cc3)CC2)nc2c1CCCC2					84 nM	> 228 µM		667 nM	> 228 µM	6 nM
Cc1cc(C#N)cc(C)c1Oc1nc(NC2CCN(Cc3ccc(C(N)=O)cc3)CC2)nc2c1CCC2					73 nM			173 nM	139 µM	6.1 nM
Cc1cc(C#N)cc(C)c1Oc1nc(NC2CCCN(Cc3cccc(C(N)=O)c3)CC2)nc2ccsc12 (configuration not stated)	23	> 237 nM	10.3 nM							
Cc1cc(C#N)cc(C)c1Oc1nc(N[C@@H]2CCN(Cc3ccc(S(N)(=O)=O)cc3)C2)nc2ccsc12	26	> 233 nM	8.69 nM							

From ChEMBL document CHEMBL4368909, “Identification of Dihydrofuro[3,4- d]pyrimidine Derivatives as Novel HIV-1 Non-Nucleoside Reverse Transcriptase Inhibitors with Promising Antiviral Activities and Desirable Physicochemical Properties” (J Med Chem, 2019)
